Experimental data gathered from unrelated publications.
Lines come from different studies, so protocols differ.
Target: Cannabinoid receptor 1 (CNR1, Homo sapiens, UniProt P21554)

For `CN(CCN1CCC(OC(=O)Nc2ccccc2-c2ccccc2)CC1)C(=O)c1ccc(CN2CCC(C(N)=O)CC2)cc1`, the inhibition was -3% (ligand displacement, radioligand; 1 µM).
`O=C1N=C(N2CCCCN2)S/C1=C\c1ccc(F)cc1O` gave an inhibition of less than 10% (ligand displacement, radioligand; 10 µM).
For `CCOC(=O)C(CC)(CCCSCCOCCOCCNc1ccc([N+](=O)[O-])c2nonc12)NC(=O)c1ccc(C2CC2)c(Cc2ccc(F)cc2)n1` (racemic), the Emax was 126% (cAMP, agonist).
With `c1ccc(C(NCCNC(c2ccccc2)c2ccccc2)c2ccccc2)cc1` the inhibition was 102% (cell-free assay; 10 µM).
The Emax of `CC(C)C(NC(=O)c1nn(Cc2ccc(F)cc2)c2ccccc12)C(N)=O` (centres unmarked) is reported as 120% (calcium signal, agonist, fluorescence).
The inhibition of `COCc1c(-c2cc3cc(C)cc(OC)c3s2)c2c(N)ncnn2c1CN1CCNC(=O)C1` is reported as 26% (ligand displacement, radioligand; 10 µM).
`CC(C)N1CCC[C@H]1CNC(=O)c1cn(C2CCCC2)c(=O)c2c1c1ccccc1n2C` gave an inhibition of 48% (ligand displacement, radioligand; 10 µM).
`N#Cc1c(Oc2cccc(OS(=O)(=O)CCCC(F)(F)F)c2)cccc1C(F)(F)F` gave an Emax of 39% (calcium signal, agonist, fluorescence; CHO).
The inhibition of `Clc1ccc2c(C3CCN(CCc4c[nH]c5ccccc45)CC3)c[nH]c2c1` is reported as -27% (ligand displacement, radioligand; 10 µM).
The remaining binding of `CCN(CC)CCCC[C@H](NC(=O)[C@H](CC(C)C)NC(=O)[C@H](C)NC(=O)[C@H](Cc1ccccc1)NC(=O)c1ccc(C(C)(C)C)cc1)C(=O)N[C@@H](CO)C(=O)OC` is reported as 113% (ligand displacement, radioligand; 10 µM).
With `COc1ccc(S(=O)(=O)N2CCCCC2)cc1C` the inhibition was less than 30% (ligand displacement, radioligand; 10 µM).
